# Data as given in PubChem BioAssay AID651999 (Sanford-Burnham Center for Chemical Genomics, 2013).
# Screen size: about 360,000 compounds; about 1,400 (0.39%) were called active. The list comes from a sample in which actives are over-represented; it also holds similar structures and randomly drawn compounds. Unmarked numbers belong to inactive results.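 How the source made its calls: active means pattern-corrected inhibition above about 35%, with an unprinted fluorescence ratio check between 0.5 and 1.5 (limit read from the data, passing the limit was not always enough); inactive means the rest.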
# Target: COP9 signalosome complex subunit 5 (Homo sapiens) (UniProt Q92905)
# Sequence (Q92905 whole entry, looked up, one chain of several): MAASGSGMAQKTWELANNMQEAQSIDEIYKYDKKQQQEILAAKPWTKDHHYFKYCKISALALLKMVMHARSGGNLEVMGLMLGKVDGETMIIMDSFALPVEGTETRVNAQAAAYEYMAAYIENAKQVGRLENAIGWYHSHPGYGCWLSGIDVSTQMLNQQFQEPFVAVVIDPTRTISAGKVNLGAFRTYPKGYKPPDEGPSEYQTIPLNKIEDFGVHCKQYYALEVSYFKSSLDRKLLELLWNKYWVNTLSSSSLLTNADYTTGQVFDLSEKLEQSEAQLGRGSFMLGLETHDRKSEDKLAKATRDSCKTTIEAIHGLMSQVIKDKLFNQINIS
# Test: CSN5 deneddylase inhibitors on cullin-RING ligase – biochemical, fluorescence polarization, uHTS, primary screen (AID 651999);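 further: 0% = enzyme with substrate and 100% = substrate without enzyme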
# Conditions: Purified CSN, SCF-Nedd8-OG deneddylation, at 12.5 µM, stronger effect = higher value
# Method in brief: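 Test system: Human Csn5 produced in HEK293T cells | Compound: 12.5 µM single point | Times: 90 min, room temperature | Signal: Fluorescence polarization readout | Read-out basis: % inhibition of substrate cleavage by Csn5 | Controls: no-enzyme wells high, enzyme-with-substrate wells low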
row,SMILES,inhibition
1,Cc1cccc(-c2cnc(C(O)c3cc(C)cc(C)c3)[nH]2)c1 (stereo unspecified),-2.61%
2,CN(C(=O)COc1nnc(-c2cccs2)c(-c2cccs2)n1)c1ccccc1,4.69%
3,CC1COc2ccccc2N1S(=O)(=O)c1ccccc1 (stereo unspecified),-12.8%
4,COc1cccc(/C=N/NC(=O)c2[nH]nc3c2CCc2ccccc2-3)c1O,67% (active)
5,O=C(O)CC(c1ccccc1F)N1Cc2ccccc2C1=O (stereo unspecified),-0.99%
6,C[C@H](CO)N1C[C@H](C)[C@@H](CN(C)C(=O)c2cnccn2)Oc2ncc(Br)cc2C1=O,-0.87%
7,Cc1ccc2nc(-c3ccncc3)cc(C(=O)Nc3ccc(OC(F)F)cc3)c2c1,42% (active)
8,Cc1ccccc1-n1nc(C)c2cc(C(=O)NC3CC3)sc21,-0.46%
9,Cc1ccn(CCC(=O)N2c3ccccc3CC2C)n1 (stereo unspecified),0.86%
10,COc1ccc(S(=O)(=O)N2CCN(CC(=O)N3c4ccccc4CC3C)CC2)cc1OC (stereo unspecified),18.4%
11,COc1ccc(C2OCC3(CO2)SC(=O)NC3=O)cc1OC (stereo unspecified),-7.79%
12,CCn1c(SCC(=O)Nc2ccc(Br)cc2)nc2sc3c(c2c1=O)CCN(C)C3,3.55%
13,Cn1c2ccccc2c2cc(/C=C(\NC(=O)c3ccccc3)C(=O)NCC(=O)O)ccc21,60.8% (active)
14,CCN(CC(=O)Nc1ccc2c(c1)OCCO2)Cc1cc(=O)oc2cc(C)c(C)cc12,4.55%
15,COc1ccc(CCN(Cc2cc3cccc(C)c3[nH]c2=O)C(=O)N2CCCC2)cc1OC,2.45%
16,COc1ccc(-n2nnc3c(=O)n(CC(=O)N4CCC(Cc5ccccc5)CC4)cnc32)cc1,-0.9%
17,O=C(COc1ccc([N+](=O)[O-])cc1)Nc1ccc(N2CCCC2)cc1,45.2% (active)
18,Cc1cccc(-c2cnc(C(O)c3ccc4ccccc4c3)[nH]2)c1 (stereo unspecified),39.3% (active)
19,Cc1nc([N+](=O)[O-])cn1CC(=O)Nc1ccc2c(c1)OCO2,-0.35%
20,CCOC(=O)c1cc(NC(=O)c2ccc(Cl)cc2)c(=O)oc1-c1ccccc1,-2.25%
21,COC(=O)c1ccc(CN2CCN(CCCc3ccccc3)C(CCO)C2)cc1 (stereo unspecified),-2.91%
22,CS(=O)(=O)c1ccc2c(c1)SC1=NC(=O)/C(=C/c3ccco3)C(=N)N12,58.8% (active)
23,CCCN(CC1CC1)C(=S)NC(=O)c1ccccc1Br,-6.61%

row,SMILES,inhibition
1,O=C(COC(=O)C1CCCCC1)Nc1ccc([N+](=O)[O-])cc1,-5.15%
2,COc1cc(/C=C(\C#N)c2nc3c(s2)CC(C)CC3)ccc1O (stereo unspecified),82% (active)
3,COc1ccc(NC(=O)C2CCC(CNc3c(N4CCCCC4)c(=O)c3=O)CC2)c(OC)c1 (stereo unspecified),1.79%
4,O=C(CN1C(=O)CCS(=O)(=O)c2ccccc21)NCc1ccc(F)cc1,2.38%
5,Cc1nc(SCC(=O)NC2CCCCC2C)c(C#N)c(C)c1C (stereo unspecified),0.75%
6,Cc1cc2nc(-c3ccc(F)cc3)c(Cc3ccsc3)n2c(C)c1Br,-4.07%
7,COc1ccc(OC)c(CNC(=O)CCc2nc(-c3cccs3)no2)c1,2.31%
8,CC1(C)O[C@H]2CC(=O)OCC23[C@H]2CC[C@@]4(C)[C@H](c5ccoc5)OC(=O)[C@H]5O[C@]54[C@]2(C)C(=O)C[C@@H]13 (stereo partly specified),-1.16%
9,CC(C)(C)C1C/C(=C/c2ccco2)C(=O)/C(=C/c2ccco2)C1 (stereo unspecified),41.2% (active)
10,Cc1cc(C(=O)CCC(=O)NNC(=O)c2ccccc2O)c(C)s1,36.4% (active)
11,CC(=O)NCCn1c(SCC(=O)Nc2ccc(C)cc2)nc2ccccc2c1=O,-2.03%
12,O=C(COc1ccc(S(=O)(=O)N2CCCCC2)cc1)NCc1ccccn1,-4.23%
13,Cc1ccc(-c2nn(-c3ccccc3)cc2/C=C2\SC(=S)N(CCCCCC(=O)O)C2=O)o1,66.1% (active)
14,CC1(C)C2CCC1(CS(=O)(=O)NCCc1c[nH]c3ccccc13)C(=O)C2 (stereo unspecified),-3.93%
15,CC1=CC(=NNS(=O)(=O)c2ccc([N+](=O)[O-])cc2)CC(C)(C)C1,8.55%
16,O=C1Nc2cc(C(=O)N3CCN(c4ccc(F)cc4)CC3)ccc2NC1CSCc1cccc(F)c1 (stereo unspecified),51.2% (active)
17,O=C(NCc1cccs1)c1ccc(Br)o1,-0.05%
18,CCC(C)[C@@H](C(=O)N1CCNCC1)n1cc(CCCCN)nn1 (stereo partly specified),-2.15%
19,CCCCCN(C(=O)CCC(=O)OCC(=O)NCc1ccc(OC)cc1)c1c(N)n(CCCC)c(=O)[nH]c1=O,4.14%
20,Cc1ccc(CSCC2Nc3ccc(C(=O)N4CCN(c5ccc(F)cc5)CC4)cc3NC2=O)cc1 (stereo unspecified),25.2%
21,C#CCOCCOCCOCCNc1nc(N2CCN(C(=O)CCCCCCCCCCNC(=O)Cn3cc(CCCCCN)nn3)CC2)nc(N2CCN(C(=O)CCCCCCCCCCNC(=O)[C@H](CO)n3cc(CCCSC)nn3)CC2)n1,89% (active)
22,CCCSc1nc2sc3c(c2c(=O)n1-c1ccc(OC)cc1)CCN(C)C3,7.27%
23,O=C(Cc1coc2ccc3ccccc3c12)NCc1cccs1,-8.34%
